# Screening data: PubChem BioAssay, several laboratories
# In the library only some 3.9% were active in any assay of this set; here they are far more common.
# 697 NFkB inh: inhibitors of PMA/ionomycin-induced NF-kB reporter, 697 cells, primary screen, B-cell NF-kB inhibitor project, cell-based, luminescence, uHTS; 697 B-cell NF-kB luciferase reporter, 16 h; inhibition, % at 4 µM; hit rate 0.33% among 330,000; in the data active means inhibition above about 35%
# UPR XBP1 act: activators of adaptive XBP1 UPR arm, primary screen, cell-based, CHO-XBP1 luciferase reporter, luminescence, uHTS | IRE1-XBP1 UPR activation; percent of tunicamycin response, DMSO as zero | activation, % at 20 µM | hit rate 0.33% among 330,000;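 active means versus positive control, 20 µM dose yields 30% or more activation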;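 further: 100% = tunicamycin at 10 µg/mL and 0% = DMSO only wells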
#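 Material: CHO cell line with stable XBP1 luciferase reporter; buffer or medium: F12 medium containing 10% fetal bovine serum; compound: single point, 20 µM final compound, 1% DMSO; incubation: 6 h treatment, 37 °C; measured by: glow luminescence from Steady-Glo reagent; evaluation: activation, % of tunicamycin; control set: tunicamycin high, DMSO low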
# CHOP UPR activ: activators of apoptotic CHOP UPR arm, primary screen, cell-based, CHO-CHOP luciferase reporter, luminescence, uHTS; UPR activation; percent of tunicamycin response over DMSO baseline; activation, % at 10 µM; hit rate 0.34% among 330,000; AID 449763, 2010;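 active means at 10 µM dose, activation of 40% or more, normalized to positive control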;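 further: 100% = tunicamycin at 10 µg/mL and 0% = DMSO alone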
#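 assay system = CHO CHOP reporter cells | amount = 500 CHO-CHOP cells per well | buffer or medium = F12 with 10% FBS | incubation = 16-18 h cell attachment, then 6 h compound exposure, 37 °C | detection = luminescence read with Steady-Glo | read-out = percent activation relative to tunicamycin control | controls = tunicamycin high control, DMSO low control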
# CHOP inhibitor: inhibitors of CHOP promoter induction, primary screen, cell-based, unfolded protein response, luciferase reporter | CHO-K1 CHOP-promoter luciferase, tunicamycin-induced, 15-18 h | inhibition, % at 10 µM | hit rate 3.8% among 220,000 | AID 2732, 2010;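 active means compounds that reduced the stress-induced luciferase reporter signal by more than about 70% of percent inhibition, limit read from the data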;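 further: 0% = tunicamycin plus vehicle and 100% = wells without tunicamycin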
# Gli-Sufu antag: Gli-Sufu pathway antagonists, primary screen, luciferase luminescence, Sufu-KO-LIGHT cells, uHTS. Sufu-KO-LIGHT fibroblasts, Gli luciferase reporter luminescence. inhibition, % at 5 µM. hit rate 0.74% among 340,000;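 active means inhibition above about 55%, limit read from the data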;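 further: 0% = DMSO-treated cells and 100% = wells with medium but no cells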
# Jurkat NFkB inh: inhibitors of induced NF-kB luciferase reporter, primary screen, TCR NF-kB activation inhibitor project, cell-based, luminescence, uHTS | Jurkat, PMA/ionomycin-induced NF-kB luciferase reporter | inhibition, % at 4 µM | hit rate 0.53% among 330,000; in the data active means inhibition above about 50%
# CHOP confirm: retest of CHOP induction inhibitors, confirmation, cell-based | inhibition, % at 10 µM | hit rate 45% among 2,100 | shares compounds with CHOP inhibitor | AID 504437, 2011 | CHO-CHOP promoter luciferase reporter, tunicamycin-induced, luminescence;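 active means mean of three repeat readings of reporter signal inhibition above a set limit, cut at about 70% in these data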;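 further: 0% = tunicamycin plus vehicle and 100% = wells lacking tunicamycin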
# * = called active by the depositor; . = not tested or not shown.
SMILES,697 NFkB inh,UPR XBP1 act,CHOP UPR activ,CHOP inhibitor,Gli-Sufu antag,Jurkat NFkB inh,CHOP confirm
CCOC(=O)C1=C(N)c2ccccc2CC1C(C)C (configuration not stated),6,-3,-1,100*,2,-6,14
C=CCOC(=O)C1=C(C)NC(SCC(=O)Nc2ccccc2)=C(C#N)C1c1ccco1 (configuration not stated),-7,-1,6,104*,3,2,116*
COc1cc(OC)c(/C=N/NC(=O)c2ccc(NC(C)=O)cc2)cc1Br,12,-2,2,104*,0,2,-9
c1ccc(-c2cnc(-c3ccccn3)nn2)cc1,-157,-4,-1,.,-44,-114,.
CC1(C)c2ssc(=S)c2-c2ccccc2N1C(=O)c1ccco1,-17,1,-1,98*,13,8,12
CC(=O)Nc1ccc(OCCOc2ccc(/C=C3/C(=N)N4C=CSC4=NC3=O)cc2)cc1,4,0,0,-12,-4,11,.
COc1ccc(CNC(=O)CCCn2nc([N+](=O)[O-])cc2C)cc1,5,-2,-1,3,9,2,.
Cc1ccc(NCC(=O)N/N=C\C(Br)=C\c2ccccc2)cc1,-6,-3,1,110*,-2,-1,10
Cc1ccc(NC(=O)CSc2nc3ccccc3c3nc(CCc4c(C)n[nH]c4C)nn23)cc1F,9,28,3,108*,9,2,79*
Clc1ccc2c(N/N=C/c3ccc(Br)cc3)ccnc2c1,.,.,.,103*,31,.,96*
O=C(Nc1ccc(Cl)cc1)Nc1nc(-c2ccccc2O)cs1,-12,13,3,104*,-4,-2,51
O=C(N/N=C/c1c[nH]c2ccccc12)C1CC1(c1ccccc1)c1ccccc1 (configuration not stated),17,-1,4,100*,-16,17,34
CCCCN1CC(=O)N2[C@H]3c4cc(Cl)ccc4OC[C@@H]3[C@H](c3ccccc3)[C@]2(C)C1=O,0,-1,-1,.,5,-1,.
O=C(N/N=C/c1ccccc1)c1ccc(N2CCCC2=O)cc1,-49,0,0,.,-20,-13,.
Nc1c(C(=O)Nc2ccc(S(=O)(=O)N3CCCC3)cc2)sc2nc3cc4c(cc3cc12)CCC4,.,.,.,66,8,.,.
CC(=O)NS(=O)(=O)c1ccc(NC(=O)/C=C/c2cn(-c3ccccc3)nc2-c2ccccc2)cc1,-16,-2,1,4,1,7,.
N#Cc1c(N)nc(SCC(=O)C23CC4CC(CC(C4)C2)C3)c(C#N)c1-c1ccc(Cl)cc1,17,0,1,101*,6,0,83*
Cc1ccccc1N1C(=O)CC(Sc2nnc(-c3ccccc3)o2)C1=O (configuration not stated),9,-8,7,108*,2,11,4
CCNc1c(NC(=O)C2CCC(C)CC2)c(=O)oc2ccccc12 (configuration not stated),1,-4,0,.,22,-4,.
CCOCCCNC(=O)/C(C#N)=C/c1ccc([N+](=O)[O-])o1,-3,-7,-6,107*,2,1,37
Cc1ccc(C(=O)NC(C(=O)NC2CCCC2)c2ccccc2)cc1 (configuration not stated),3,-2,-2,.,-2,2,.
Cc1ccc(O)c(-c2cc(C(=O)Nc3ccc(S(=O)(=O)N4CC(C)OC(C)C4)cc3)[nH]n2)c1 (configuration not stated),3,3,0,99*,13,5,33
O=C(Cc1ccccc1)NC(=S)Nc1cccc(C(F)(F)F)c1,-13,-1,-1,108*,7,9,102*
CCOC(=O)COc1ccccc1/C=C\[N+](=O)[O-],.,.,.,107*,-11,.,86*
O=c1c(Cl)c(Cl)cnn1Cc1nnc(-c2ccccc2Br)o1,-25,-7,-8,104*,1,18,122*
SMILES,697 NFkB inh,UPR XBP1 act,CHOP UPR activ,CHOP inhibitor,Gli-Sufu antag,Jurkat NFkB inh,CHOP confirm
Cc1cc2ncn(/N=C/c3ccc4c(c3)OCO4)c2cc1C,-14,3,0,96*,.,-4,66
COc1ccc(-c2cc(C(F)(F)F)nc(S(=O)(=O)CCCC(=O)Nc3cccnc3Cl)n2)cc1OC,.,.,.,100*,-4,.,-69
O=C(COC(=O)c1ccc(Cl)c(Cl)c1)NC1CCCC1,8,-2,1,.,-2,0,.
CCOC(=O)c1sc(NC(=O)CSc2nc(C)cc(-c3ccccc3)n2)c(C#N)c1C,14,0,0,-7,-1,15,.
Cc1cc(C2=NNC(=NC3CC3)SC2)c(C)n1-c1ccccc1,.,.,.,106*,91*,.,121*
CC(NCc1ccc(OCc2ccc(Cl)cc2)cc1)C(O)c1ccccc1 (configuration not stated),0,27,6,105*,5,14,18
O=C(OCC(=O)N1CCCC1)c1c(Cl)ccc(Cl)c1Cl,-1,-3,1,.,-1,3,.
O=C(CCCc1ccccc1)NC1CCSC1=O (configuration not stated),8,0,0,6,-5,-11,.
CC(C)C(=O)Nc1ccc(C(=O)N/N=C/c2cc(Br)cc(Br)c2O)cc1,-20,6,-2,59,2,5,.
CC(=O)c1sc(NC(=O)CN2C(=O)C3CCCCC3C2=O)nc1-c1ccccc1 (configuration not stated),20,0,-1,.,-6,7,.
S=C(Nc1ccccc1)Nc1cc(Cl)ccc1Oc1ccccc1,-23,1,0,102*,2,3,29
Cc1ccc(C2=NN(C(=O)c3cccs3)C(c3ccccc3O)C2)cc1 (configuration not stated),-7,0,0,103*,-13,-21,105*
Cc1ccccc1OCC(=O)NCCC1=CCCCC1,-7,1,3,-31,1,7,.
O=C(NC(c1ccc(Cl)cc1)c1cc(Cl)c2cccnc2c1O)c1cccnc1 (configuration not stated),.,.,.,110*,18,.,38
CCOC(=O)C(NC(=O)Nc1cccc(C)n1)(OCC(F)(F)F)C(F)(F)F (configuration not stated),-6,2,0,106*,-4,-15,95*
COc1ccc(N2CCN(S(=O)(=O)CC34CCC(CC3=O)C4(C)C)CC2)cc1 (configuration not stated),-4,-9,1,.,-7,7,.
CCC(C)(C)NC(=O)CN(Cc1ccc(F)cc1)C(=O)CCC(=O)Nc1ccccn1,7,3,0,.,-6,-5,.
